# TAAR1 agonist: human TAAR1 agonism; CHO RD-HGA16 TAAR1, Fluo-8 calcium fluorescence; vehicle wells 0%, saturating PEA agonist 100%; activation, % at 3 µM; 360,000 compounds, 0.99% hits;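 active = activation above the mean activation of all test compounds in the run plus 3 SD, cut at about 38% in these data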
#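 test system = CHO RD-HGA16 cells carrying human TAAR1 plus Gα16 | schedule = 17-24 h seeding, 75 min 37 °C dye, 30 min RT | compound dosing = 3 µM single concentration | control set = DMSO and PEA EC100 | replicates = n 1 | signal = Fluo-8 fluorescence, 5 s baseline then 140 s kinetic read | measure = percent activation vs PEA EC100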
# CHO parental Ca: counter-screen for OX1R antagonists: effect in parental CHO cells; parental CHO-K1, ATP-induced calcium, Fluo-8 fluorescence; inhibition, % at 5.6 µM; 330,000 compounds, 0.63% hits;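 active = inhibition above that plate's mean sample inhibition plus 3 SD, cut at about 26% in these data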;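 note: 0% = ATP-challenged DMSO wells and 100% = DMSO wells without ATP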
#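 Material: Parental CHO cells | Reagent: ATP | Compound dosing: Single nominal dose of 5.6 µM per compound | Detection: Intracellular calcium via Fluo-8 no-wash fluorescent dye | Read-out: % inhibition of ATP-induced calcium mobilization | Benchmarks: Low control ATP plus DMSO, high control DMSO only | Replicates: Singlicate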
# GPR7 antag: human neuropeptides B/W receptor 1 antagonism | 290,000 compounds, 1.1% hits | GPR7-expressing cells, fluorescence antagonist assay | P48145 | inhibition, % at 4.4 µM; in the data active = inhibition above about 16%, passing the limit was not always enough;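 note: cells stimulated with the agonist NPW; 0% = agonist with vehicle and 100% = vehicle without agonist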
# Target sequence (P48145 whole entry, looked up): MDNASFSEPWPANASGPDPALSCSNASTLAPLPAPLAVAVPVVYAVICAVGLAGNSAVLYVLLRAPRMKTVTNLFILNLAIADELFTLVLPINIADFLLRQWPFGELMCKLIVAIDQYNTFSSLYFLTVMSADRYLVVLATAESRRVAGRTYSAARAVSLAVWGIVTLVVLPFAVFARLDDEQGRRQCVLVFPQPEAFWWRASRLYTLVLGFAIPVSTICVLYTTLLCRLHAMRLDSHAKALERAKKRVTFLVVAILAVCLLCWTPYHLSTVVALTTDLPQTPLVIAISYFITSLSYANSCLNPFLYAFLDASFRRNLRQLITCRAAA
# OX1R antag-1: blocks the human orexin 1 receptor | CHO/OX1R cells, Fluo-8 calcium fluorescence, orexin A | inhibition, % at 5 µM | O43613 | 330,000 compounds, 0.43% hits;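 active = inhibition above its plate's threshold, mean inhibition of all tested compounds on the plate plus 3 SD, cut at about 37% in these data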;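 note: 0% = orexin A challenge wells and 100% = SB-334867-A antagonist wells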
# Target sequence (O43613 whole entry, looked up): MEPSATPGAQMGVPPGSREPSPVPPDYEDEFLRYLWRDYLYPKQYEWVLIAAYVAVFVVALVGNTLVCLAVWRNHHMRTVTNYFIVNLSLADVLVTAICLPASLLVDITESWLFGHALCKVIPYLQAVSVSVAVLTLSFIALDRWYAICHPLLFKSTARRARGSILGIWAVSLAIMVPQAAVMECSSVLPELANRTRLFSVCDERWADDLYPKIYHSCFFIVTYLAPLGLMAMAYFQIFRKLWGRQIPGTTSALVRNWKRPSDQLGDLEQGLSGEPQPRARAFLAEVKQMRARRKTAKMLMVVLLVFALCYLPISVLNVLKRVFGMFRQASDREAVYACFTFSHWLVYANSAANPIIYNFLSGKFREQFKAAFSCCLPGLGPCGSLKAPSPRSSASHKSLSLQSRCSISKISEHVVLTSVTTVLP
# TAAR1 antagonist: human TAAR1 antagonism. CHO RD-HGA16 TAAR1, Fluo-8 calcium fluorescence, antagonist. inhibition, % at 3 µM. 360,000 compounds, 1.5% hits. AID 624466;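 active = inhibition above a per-plate cutoff, the mean inhibition of test compounds on that plate plus 3 SD, cut at about 49% in these data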;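 note: 0% = DMSO plus EC80 beta-PEA response and 100% = DMSO alone without agonist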
#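 Material: RD-HGA16 CHO cells with stable hTAAR1 and Gα16; Dosing: single nominal final test compound concentration of 3 µM; Schedule: seeding 17-24 h prior, 75-min 37 °C, 30-min RT dye loading; Detection: kinetic Fluo-8 calcium fluorescence measurement; Measure: % inhibition from peak post-agonist over basal fluorescence ratio; Benchmarks: vehicle and agonist controls.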
# OX1R antag-2: antagonists of human orexin 1 receptor (OX1R). 330,000 compounds, 1.8% hits. AID 485270. inhibition, % at 6.6 µM. OX1R-expressing cells, FRET antagonist read-out; in the data active = inhibition mostly above about 38%, no sharp cut-off; inactive = mostly below about 40%;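 note: 0% = agonist challenge alone and 100% = reference antagonist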
# TAAR1 ag confirm: confirmation of human TAAR1 agonists; shares compounds with TAAR1 agonist; CHO RD-HGA16 TAAR1, Fluo-8 calcium fluorescence; scaled: DMSO 0%, maximal phenethylamine 100%; activation, % at 3 µM; 2,400 compounds, 82% hits; AID 651783;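 active = activation above a cutoff set at the run's mean compound activation plus 3 SD, cut at about 39% in these data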
# Ga16 nonsel ag: nonselective agonist in parental cells, TAAR1 agonist counter-screen | 2,400 compounds, 50% hits | shares compounds with TAAR1 agonist | activation, % at 3 µM | AID 651787 | CHO-Ga16 parental, Fluo-8 calcium fluorescence; normalized to maximal ATP response, DMSO zero;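 active = activation above the run cutoff, the mean activation over all tested wells plus 3 SD, cut at about 12% in these data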;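 note: 0% = DMSO wells and 100% = maximal ATP response on the peak over basal ratio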
# TAAR1 desens: counter-screen for human TAAR1 agonists: agonists that desensitize TAAR1; 2,400 compounds, 46% hits; CHO RD-HGA16 hTAAR1, Fluo-8 calcium, beta-PEA response inhibition; inhibition, % at 3 µM; AID 651951; shares compounds with TAAR1 agonist;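 active = inhibition above the run cutoff, the mean inhibition of all test compounds plus 3 SD, cut at about 49% in these data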;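 note: beta-PEA stimulus applied at its EC80; loss of beta-PEA calcium signal after compound pretreatment read as receptor desensitization; 0% = DMSO with beta-PEA at EC80 and 100% = DMSO alone without agonist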
# Ga16 nonsel ant: counter-screen for TAAR1 agonists: nonselective Ga16 antagonists. shares compounds with TAAR1 agonist. CHO-Ga16 ATP-induced calcium, Fluo-8 fluorescence. inhibition, % at 3 µM. 2,400 compounds, 39% hits. AID 651952;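 active = inhibition above the plate's mean compound inhibition plus 3 SD, computed per plate, cut at about 22% in these data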;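 note: 0% = EC80 ATP with DMSO and 100% = DMSO wells without ATP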
# * hit, by the source's call; · = no result given. In the library only some 4.6% were active in any assay of this set; here they are far more common.
SMILES,TAAR1 agonist,CHO parental Ca,GPR7 antag,OX1R antag-1,TAAR1 antagonist,OX1R antag-2,TAAR1 ag confirm,Ga16 nonsel ag,TAAR1 desens,Ga16 nonsel ant
Cc1ccc(S(=O)(=O)/N=C2\C=C(Nc3cccc(C(=O)O)c3)C(=O)c3ccccc32)cc1,1.3,-15.1,-20.5,-20.0,0.8,35.2,·,·,·,·
C=CC[C@@H](CC(=O)N(CCO)Cc1ccccc1)C(=O)NC[C@H](OC(=O)[C@@H](CC=C)CC(=O)OC(C)(C)C)c1ccccc1,62.8*,-20.0,·,-0.3,71.1*,11.0,68.5*,21.4*,62.5*,29.8*
O=C(Nc1ccncc1)Nc1cccc(Cl)c1Cl,25.7,·,-17.9,·,12.4,·,·,·,·,·
CCOC(=O)c1sc(NC(=O)c2cccs2)cc1C,1.2,-23.0,-16.3,-9.8,7.4,35.6,·,·,·,·
NS(=O)(=O)c1ccc(NC(=O)COC(=O)C23CC4CC(CC(C4)C2)C3)cc1,5.0,4.9,-0.9,2.1,7.2,2.7,·,·,·,·
CCOC(=O)Cc1nnc(NC(=O)CSc2ccc(C)cc2)s1,68.8*,-9.6,-2.8,-19.1,8.5,5.0,58.1*,26.6*,7.3,-2.2
Cc1cccc(C(=O)NC(=S)NNC(=O)COc2ccc(Cl)cc2)c1,99.5*,·,0.9,·,53.1*,·,103.7*,83.8*,75.8*,53.0*
O=c1c2ccccc2oc2ccc(NCCCN3CCOCC3)cc12,3.4,-10.8,3.4,-15.7,-2.5,22.8,·,·,·,·
O=C(CSc1nc2[nH]ncc2c(=O)n1-c1ccccc1)c1ccc2c(c1)OCCO2,75.2*,2.1,-1.3,-4.7,57.9*,17.1,67.3*,20.9*,49.6*,27.2*
Cc1ccc(/C=N\Nc2cn[nH]c(=O)c2Cl)cc1,40.8*,-13.7,-11.0,-6.5,-2.3,5.5,62.2*,0.0,24.0,9.0
COc1ccc(CCC(=O)Nc2ccc(OC)c(S(=O)(=O)N3CCCCC3)c2)cc1OC,5.8,-17.2,·,-16.3,10.3,6.9,·,·,·,·
O=c1c2ccccc2sn1-c1ccccc1F,23.9,·,·,·,13.4,·,·,·,·,·
CC(C)N(C)CCOC(=O)/C=C/c1ccccc1,72.6*,0.8,-4.4,-12.0,54.2*,8.1,2.6,0.1,11.2,-0.2
CCOC(=O)Cc1nnc(NC(=O)Nc2ccccc2)s1,45.3*,-14.8,-5.1,-21.5,26.0,17.0,67.3*,3.8,42.0,3.6
N/C(Cc1cccc2ccccc12)=N\OC(=O)Cc1cccs1,60.6*,-6.7,-7.5,-9.0,25.8,14.7,73.6*,0.6,24.1,2.5
COc1ccc(CC(N)c2csc(NC(=O)CCc3ccccc3)n2)cc1 (centres undefined),61.9*,·,·,·,59.3*,·,31.2,27.9*,40.4,37.5*
CCOC(=O)c1ccc(S(=O)(=O)N2CCN(C3CC(=O)N(c4ccc(OC)cc4)C3=O)CC2)cc1 (centres undefined),7.7,·,·,·,3.5,·,·,·,·,·
CC1=C(C(=O)N(C)C)CC(CC(=O)NCCc2ccccn2)C(=O)N1CCCN1CCCC1=O (centres undefined),49.2*,·,·,·,-8.7,·,43.5*,-0.5,6.0,9.9
O=C(C=Cc1ccc(OCc2ccccc2)cc1)c1c(F)cccc1F,-0.2,·,·,·,-10.8,·,·,·,·,·
COc1ccc(CC2=C(O)c3ccccc3C(=O)C2=O)cc1,-0.4,-3.8,-3.7,-0.9,-9.7,33.6,·,·,·,·
COc1ccc(NC(=O)Nc2nnc(CC(=O)NCc3ccccc3)s2)cc1,43.6*,1.7,0.0,-11.7,22.1,16.4,53.8*,5.5,31.6,14.2
CCCCN(NC(C)=O)c1nc(Cl)nc(NC(C)C)n1,1.9,-13.2,3.6,-20.5,3.2,-1.1,·,·,·,·
Cc1ccccc1-c1cc(C(=O)N/N=C/c2cccnc2)c2ccccc2n1,0.4,·,-7.4,·,0.1,·,·,·,·,·
COc1ccc(CNC(=O)Nc2nc(C(N)Cc3ccc(F)cc3)cs2)cc1 (centres undefined),57.0*,·,·,·,58.7*,·,70.4*,33.9*,66.1*,59.0*
COC(=O)[C@]12C[C@H](CC(=O)N3CCC(c4ccccc4)CC3)C(=O)N(CCC3=CCCCC3)C1=C[C@H](COCc1ccccc1)O[C@@H]2C,-1.2,·,·,·,-19.2,·,·,·,·,·
SMILES,TAAR1 agonist,CHO parental Ca,GPR7 antag,OX1R antag-1,TAAR1 antagonist,OX1R antag-2,TAAR1 ag confirm,Ga16 nonsel ag,TAAR1 desens,Ga16 nonsel ant
C/C(=N\Nc1ncnc2sc(C)c(C)c12)c1ccccn1,135.3*,79.4*,5.6,90.5*,104.2*,33.7,94.6*,95.0*,83.8*,85.8*
CCOC(=O)Cn1nc(NC(=O)c2ccc3c(c2)OCO3)cc1C,0.3,-2.7,-3.1,-7.3,-23.1,33.2,·,·,·,·
CC(Oc1ccc(Cl)cc1Cl)C(=O)Nc1ccc(N2CCN(C)CC2)cc1 (centres undefined),53.2*,-18.4,2.9,-16.8,5.0,7.8,59.7*,6.3,31.7,11.5
Cc1sc2ncnc(N/N=C/c3cccc(O)c3)c2c1C,8.7,-7.8,-9.0,-8.2,-2.6,9.1,·,·,·,·
COc1ccc(NC(=O)N[C@H]2CC[C@@H](CC(=O)NC3CCC3)O[C@@H]2CO)cc1,0.9,·,·,·,-10.9,·,·,·,·,·
Cc1cc(C)c(NC(=O)CSc2nnc(-c3ccco3)n2N)c(C)c1,9.1,-3.1,-5.4,-25.4,-9.5,14.1,·,·,·,·
O=C(CCN1CCCC1Cc1ccccc1)c1ccc2c(c1)OCCO2 (centres undefined),87.0*,-25.8,15.1,-29.4,73.4*,15.3,101.1*,2.9,84.8*,8.4
CCCCCCNS(=O)(=O)c1ccc(OC)c(OC)c1,10.9,-15.4,2.6,-21.0,-2.3,11.9,·,·,·,·
CCOc1cc(/C=C2\SC(=S)N(NS(=O)(=O)c3ccccc3)C2=O)ccc1O,8.2,-0.8,-10.2,-6.9,20.5,29.2,·,·,·,·
Cc1nn(-c2ccccc2)c(C)c1/C=N/NC(=O)c1cc(-c2cccc3ccccc23)n[nH]1,3.0,-11.1,-17.7,-19.3,33.5,10.3,·,·,·,·

# Bioassay records deposited in PubChem by The Scripps Research Institute Molecular Screening Center.
